According to ChEMBL document CHEMBL2331349, “Discovery of olmesartan hexetil: a new potential prodrug of olmesartan” (Bioorg Med Chem Lett, 2013):

Tests used:
Rattus norvegicus [1] = assay: Tmax in Sprague-Dawley rat assessed as olmesartan at 20 mg/kg, po; assay type: ADME, organism-based; parameters: dose 20 mg/kg, route oral; conditions: in vivo
Outline: (§1)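 Male Sprague-Dawley rats (n = 4) dosed orally by feeding tube, 20 mg/kg as olmesartan. Carotid artery blood drawn at 0, 0.5, 1, 2, 3, 4, 6, 8, 10 h; plasma stored until analysis. Olmesartan measured by modified LC–MS/MS. Non-compartmental analysis; AUClast by trapezoidal rule; Tmax given as median (range), others mean ± SD.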

Rattus norvegicus [2] = assay: Cmax in Sprague-Dawley rat assessed as olmesartan at 20 mg/kg, po; assay type: ADME, organism-based; parameters: dose 20 mg/kg, route oral; conditions: in vivo; outline: as §1
[3] = Half life in rat liver microsomes at 1 uM; assay type: ADME, Microsome
Outline: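 Incubation with rat liver microsomes, 0.5 mg/mL total protein, 1.2 mM NADPH, 100 mM phosphate buffer pH 7.4. Substrate added from acetonitrile stock to 1 µM final, 37 °C. Samples at 0, 15, 30, 60, 120 min quenched with twofold cold acetonitrile containing internal standard, centrifuged, supernatant by LC–MS/MS. Mean of duplicate experiments.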

[4] = Half life in rat plasma at 1 uM; assay type: ADME, cell-free
Outline: (§2)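 Substrate added from acetonitrile stock to rat plasma or simulated gastric juice, 1 µM final, 37 °C. Samples at 0, 15, 30, 60, 120 min quenched with twofold cold acetonitrile containing internal standard, centrifuged, supernatant analysed by LC–MS/MS. Half-life reported as mean of duplicate experiments.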

[5] = Half life in simulated gastric juice at 1 uM; assay type: physicochemical; outline: as §2
Rattus norvegicus [6] = assay: AUClast in Sprague-Dawley rat assessed as olmesartan at 20 mg/kg, po; assay type: ADME, organism-based, Plasma; parameters: time 0 - last, dose 20 mg/kg, route oral; conditions: in vivo; outline: as §1

Row | Tmax (Rattus norvegicus [1]) | Cmax (Rattus norvegicus [2]) | half-life at 1 µM [3] | half-life at 1 µM [4] | half-life at 1 µM [5] | AUClast (Rattus norvegicus [6]) | Structure (SMILES)
1 | 54 min | 1374.7 ng/mL | 2.77 min | 1.54 min | 390 min | 3013.8 ng·h/mL | CCCc1nc(C(C)(C)O)c(C(=O)OC(C)OC(=O)OC2CCCCC2)n1Cc1ccc(-c2ccccc2-c2nnn[nH]2)cc1 (stereo not given) [OLMESARTAN HEXETIL]
2 | 60 min | 153.6 ng/mL |  |  | > 1000 min | 501.9 ng·h/mL | CCCc1nc(C(C)(C)O)c(C(=O)OCc2oc(=O)oc2C)n1Cc1ccc(-c2ccccc2-c2nnn[nH]2)cc1 [OLMESARTAN MEDOXOMIL]
